The first assay addresses Thymidine phosphorylase (Escherichia coli K-12, UniProt P07650). Put plainly: Inhibition of Escherichia coli thymidine phosphorylase using […] as substrate after 10 mins by spectrophotometric analysis. Summed up: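 Commercial E. coli TP in potassium phosphate buffer, pH 7.4, with […] substrate (1.5 mM stock). Test material incubated with the reaction mix for 10 min at 25 °C. Absorbance at 290 nm then read continuously at 10, 20 and 30 min. Substrate-free blanks were subtracted. Run in triplicate; IC50 given as mean ± SEM of three independent experiments.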
Sequence of Thymidine phosphorylase (P07650 whole entry): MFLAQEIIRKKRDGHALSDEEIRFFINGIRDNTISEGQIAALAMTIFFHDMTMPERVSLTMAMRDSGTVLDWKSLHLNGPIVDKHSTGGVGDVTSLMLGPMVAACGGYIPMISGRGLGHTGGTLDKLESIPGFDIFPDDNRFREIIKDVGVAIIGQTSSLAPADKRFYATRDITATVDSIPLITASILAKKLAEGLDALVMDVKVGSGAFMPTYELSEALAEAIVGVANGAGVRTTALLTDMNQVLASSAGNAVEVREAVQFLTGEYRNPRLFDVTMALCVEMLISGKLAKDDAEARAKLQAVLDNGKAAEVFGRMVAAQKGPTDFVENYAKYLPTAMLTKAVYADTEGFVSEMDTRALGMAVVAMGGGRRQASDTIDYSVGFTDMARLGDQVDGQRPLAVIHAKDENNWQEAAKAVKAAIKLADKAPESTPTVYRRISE
Sequence of Thymidine phosphorylase (Escherichia coli K-12) (P07650 whole entry, looked up): as the sequence (P07650 whole entry) above
With `Cc1ccc(-c2nn(CNc3ccccc3)c(=S)o2)cc1`, half-maximal inhibition (IC50) required 104 µM.
Still for that read-out and setting: as for `Cc1ccccc1NCn1nc(-c2ccc(Cl)cc2)oc1=S`, the figure is 58.2 µM; as for `COc1cc(-c2nn(CNc3ccccc3C)c(=S)o2)cc(OC)c1OC`, 117 µM.
Compound `COc1ccc([N+](=O)[O-])cc1NCn1nc(-c2ccc(C)cc2)oc1=S` showed an IC50 of 14.4 µM.
The compound `S=c1oc(-c2ccccc2Br)nn1CNc1ccccc1Cl` returned an IC50 of 21.8 µM.
On the same count and under the same terms, as for `S=c1oc(-c2ccc(Cl)cc2)nn1CNc1ccc(Br)cc1`, the figure is 173 µM; as for `COc1cc(-c2nn(CNCCc3ccccc3)c(=S)o2)cc(OC)c1OC`, 69.3 µM.
Regarding `Oc1ccccc1-c1nn(CNc2ccccc2Cl)c(=S)o1`, the IC50 worked out at 130 µM.
Same read-out and setting: as for `Cc1ccc(NCn2nc(-c3ccc(C)cc3)oc2=S)cc1`, the figure is 54.7 µM; as for `Cc1ccc(-c2nn(CNc3ccc(Cl)c(Cl)c3)c(=S)o2)cc1`, 134 µM; as for `Cc1ccc(-c2nn(CNc3cccc(C)c3C)c(=S)o2)cc1`, 23.7 µM.
Same read-out and setting: then `S=c1oc(-c2ccc(Cl)cc2)nn1CNc1ccccc1Cl`, with 46.4 µM.
The same measure, in the same setting: then `COc1ccccc1NCn1nc(-c2ccccc2Br)oc1=S`, with 17.6 µM.
`Cc1ccc(NCn2nc(-c3ccccc3)oc2=S)cc1C` gave an IC50 of 40.6 µM.
The same measure, in the same setting: as for `COc1cccc(NCn2nc(-c3ccc(C)cc3)oc2=S)c1`, the figure is 84.4 µM; as for `S=c1oc(-c2ccccc2Br)nn1CNc1ccc(Br)cc1`, 26.3 µM.
For the compound `COc1cccc(NCn2nc(-c3ccccc3)oc2=S)c1`, the IC50 was 40.6 µM.
As to `COc1ccccc1NCn1nc(-c2ccccc2)oc1=S`, the IC50 came out at 87.2 µM.
The same measure, in the same setting: then `S=c1oc(-c2ccccc2)nn1CNc1ccccc1Cl`, with 118 µM; and `COc1ccccc1NCn1nc(-c2ccc(Cl)cc2)oc1=S`, with 88.7 µM.
On the same count and under the same terms, then `Cc1ccc(-c2nn(CNc3ccc(C)c(C)c3)c(=S)o2)cc1`, with 83.2 µM.

The next assay has as its target Thymidine phosphorylase (Escherichia coli K-12) (UniProt P07650). As to the kind of experiment: Ratio of 7-deazaxanthine IC50 to compound IC50 for Escherichia coli thymidine phosphorylase using […] as substrate after 10 mins by spectrophotometric analysis.
As to `COc1ccc([N+](=O)[O-])cc1NCn1nc(-c2ccc(C)cc2)oc1=S`, the Ratio IC50 stood at 2.5.

Source of the values: ChEMBL document CHEMBL3102789, “Synthesis and biological evaluation of novel oxadiazole derivatives: a new class of thymidine phosphorylase inhibitors as potential anti-tumor agents” (Bioorg Med Chem, 2014).
